Tests used:
[1] = Time required to reduce the alkylating activity of 10% human blood serum from its initial value by 50%.; format: ADME, Plasma
Homo sapiens [2] = species: Homo sapiens; experiment: Alkylating activity of compound remaining after 24 hours of incubation with 10% human blood serum; format: functional
Homo sapiens [3] = species: Homo sapiens; experiment: Alkylating activity of compound remaining after 96 hours of incubation with 10% human blood serum; format: functional
Homo sapiens [4] = species: Homo sapiens; experiment: Alkylating activity of compound remaining after 48 hours of incubation with 10% human blood serum; format: functional
MOLT-4 = experiment: In vitro inhibitory activity against acute lymphoblastic leukemia (MOLT4) cell line.; format: functional, cell-based; conditions: Homo sapiens
Outline: (§1)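 MCF7 (trypsinized monolayer) or MOLT4 (suspension) cells in RPMI 1640 with 10% FCS, plated at 1.0 × 10^5 cells/mL and allowed 24 h recovery. Then 6 days continuous drug exposure, 0.15–40 µM, triplicate wells. Propidium iodide fluorescence read (ex 530/em 620) before and after freeze-kill; viable cells = FU2 − FU1; %T/C; IC50 as mean ± SD, n = 3.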

MCF7 = experiment: In vitro inhibitory activity against mammary carcinoma (MCF-7) cell line.; format: functional, cell-based; conditions: Homo sapiens; outline: as §1

Row | SMILES | half-life [1] | Activity (Homo sapiens [2]) | Activity (Homo sapiens [3]) | Activity (Homo sapiens [4]) | IC50 (MOLT-4) | IC50 (MCF7)
1 | O=C(CCCc1ccc(N(CCCl)CCCl)cc1)N/N=C/c1cccc(N2C(=O)C=CC2=O)c1 | 5.9 h | 24.1% | 13.4% | 14.5% | 7.5 µM | 35.5 µM
2 | O=C(CCCc1ccc(N(CCCl)CCCl)cc1)N/N=C/CN1C(=O)C=CC1=O | 4 h | 25% | 15.2% | 19.5% | 0.35 µM | 6.8 µM
3 | O=C(O)CCCc1ccc(N(CCCl)CCCl)cc1 [CHLORAMBUCIL] | 4.5 h | 12.2% |  | 6.6% | 6.3 µM | 24.6 µM
4 | O=C(CCCc1ccc(N(CCCl)CCCl)cc1)Oc1cccc(N2C(=O)C=CC2=O)c1 | 4.3 h | 22.3% | 12.1% | 15.2% | 15.3 µM | 
5 | C/C(=N\NC(=O)CCCc1ccc(N(CCCl)CCCl)cc1)c1cccc(N2C(=O)C=CC2=O)c1 | 4.5 h | 22.9% | 10.9% | 13.7% | 3.3 µM | 
6 | O=C(CCCc1ccc(N(CCCl)CCCl)cc1)OCCN1C(=O)C=CC1=O | 3.1 h | 20.9% | 11% | 13.8% | 7.8 µM | 

Source: ChEMBL document CHEMBL1131029, “Synthesis and in vitro efficacy of transferrin conjugates of the anticancer drug chlorambucil” (J Med Chem, 1998)
